Test results published in ChEMBL document CHEMBL4007456, “Heterocyclyl Tetracyclines. 1. 7-Trifluoromethyl-8-Pyrrolidinyltetracyclines: Potent, Broad Spectrum Antibacterial Agents with Enhanced Activity against Pseudomonas aeruginosa” (2017).
In brackets after ≈: the same amount, converted by molar mass.

Key:
Assay type in all cases: functional
Escherichia coli [1] = test: Antibacterial activity against gram-negative Escherichia coli EC107 by CLSI method
Summary of the method: (§1)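 Broth microdilution MIC per CLSI in cation-adjusted Mueller Hinton broth, prepared fresh and held at 4 °C. Defibrinated horse blood added where appropriate. Compounds serially diluted in sterile deionized water. Strains from ATCC unless otherwise noted. Runs accepted when comparator antibiotics fell within QC ranges for ATCC quality control strains.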

[2] = system: Stenotrophomonas maltophilia; test: Antibacterial activity against gram-negative Stenotrophomonas maltophilia SM256 by CLSI method; summary of the method: as §1
Enterococcus faecium = test: Antibacterial activity against gram-positive Enterococcus faecium EFm404 harboring tet(M) by CLSI method
Summary of the method: (§2)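 CLSI broth microdilution MIC in fresh cation-adjusted Mueller Hinton broth, supplemented with defibrinated horse blood where appropriate. Compounds serially diluted in sterile deionized water. Runs accepted when comparator antibiotics against ATCC quality-control strains fell within recommended ranges.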

Burkholderia cenocepacia = test: Antibacterial activity against gram-negative Burkholderia cenocepacia BC240 by CLSI method
Summary of the method: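 Defibrinated horse blood added where appropriate. Compounds serially diluted in sterile deionized water. Strains from ATCC unless otherwise noted. Runs accepted when comparator antibiotics fell within QC ranges for ATCC quality control strains.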

Pseudomonas aeruginosa = test: Antibacterial activity against gram-negative Pseudomonas aeruginosa PA555 by CLSI method; summary of the method: as §1
Staphylococcus aureus [3] = test: Antibacterial activity against gram-positive Staphylococcus aureus SA101 by CLSI method; summary of the method: as §1
Staphylococcus aureus [4] = test: Antibacterial activity against gram-positive Staphylococcus aureus SA158 harboring tet(K) by CLSI method; summary of the method: as §2
Acinetobacter baumannii = test: Antibacterial activity against gram-negative Acinetobacter baumannii AB250 by CLSI method; summary of the method: as §1
Streptococcus pneumoniae = test: Antibacterial activity against gram-positive Streptococcus pneumoniae SP160 harboring tet(M) by CLSI method; summary of the method: as §2
Escherichia coli [5] = test: Antibacterial activity against gram-negative Escherichia coli EC155 harboring tet(A) by CLSI method; summary of the method: as §2
Enterobacter cloacae = test: Antibacterial activity against gram-negative Enterobacter cloacae EC1603 harboring tet(A) by CLSI method; summary of the method: as §2
Proteus mirabilis = test: Antibacterial activity against gram-negative Proteus mirabilis PM385 by CLSI method; summary of the method: as §1
Enterococcus faecalis = test: Antibacterial activity against gram-positive Enterococcus faecalis EFs327 harboring tet(M) by CLSI method; summary of the method: as §2
Klebsiella pneumoniae = test: Antibacterial activity against gram-negative Klebsiella pneumoniae KP457 harboring blacTX-M-15 extended spectrum beta-lactamase gene by CLSI method; summary of the method: as §2
Staphylococcus aureus [6] = test: Antibacterial activity against gram-positive Staphylococcus aureus SA161 harboring tet(M) by CLSI method; summary of the method: as §2

SMILES	MIC (Escherichia coli [1])	MIC [2]	MIC (Enterococcus faecium)	MIC (Burkholderia cenocepacia)	MIC (Pseudomonas aeruginosa)	MIC (Staphylococcus aureus [3])	MIC (Staphylococcus aureus [4])	MIC (Acinetobacter baumannii)	MIC (Streptococcus pneumoniae)	MIC (Escherichia coli [5])	MIC (Enterobacter cloacae)	MIC (Proteus mirabilis)	MIC (Enterococcus faecalis)	MIC (Klebsiella pneumoniae)	MIC (Staphylococcus aureus [6])
CN(C)[C@@H]1C(O)=C(C(N)=O)C(=O)[C@@]2(O)C(O)=C3C(=O)c4c(O)cc(C5CCCN5)c(OC(F)(F)F)c4C[C@H]3C[C@@H]12 (stereo not given in full)	≤ 0.0156 µg/mL	2 µg/mL (≈ 3.52 µM)	0.125 µg/mL (≈ 0.22 µM)	8 µg/mL (≈ 14.1 µM)	8 µg/mL (≈ 14.1 µM)	0.125 µg/mL (≈ 0.22 µM)	≤ 0.0156 µg/mL	2 µg/mL (≈ 3.52 µM)	≤ 0.0156 µg/mL	8 µg/mL (≈ 14.1 µM)	16 µg/mL (≈ 28.2 µM)	1 µg/mL (≈ 1.76 µM)	1 µg/mL (≈ 1.76 µM)	0.25 µg/mL (≈ 0.441 µM)	2 µg/mL (≈ 3.52 µM)
CC(C)N1CCC[C@H]1c1cc(O)c2c(c1C(F)(F)F)C[C@H]1C[C@H]3[C@H](N(C)C)C(O)=C(C(N)=O)C(=O)[C@@]3(O)C(O)=C1C2=O	0.125 µg/mL (≈ 0.211 µM)	4 µg/mL (≈ 6.74 µM)	0.25 µg/mL (≈ 0.421 µM)	16 µg/mL (≈ 27 µM)	32 µg/mL (≈ 53.9 µM)	0.125 µg/mL (≈ 0.211 µM)	0.0625 µg/mL (≈ 0.105 µM)	2 µg/mL (≈ 3.37 µM)	≤ 0.0156 µg/mL	1 µg/mL (≈ 1.68 µM)	16 µg/mL (≈ 27 µM)	4 µg/mL (≈ 6.74 µM)	0.5 µg/mL (≈ 0.842 µM)	8 µg/mL (≈ 13.5 µM)	2 µg/mL (≈ 3.37 µM)
CN(C)[C@@H]1C(O)=C(C(N)=O)C(=O)[C@@]2(O)C(O)=C3C(=O)c4c(O)cc([C@@H]5CCCN5)c(F)c4C[C@H]3C[C@@H]12	0.125 µg/mL (≈ 0.249 µM)	8 µg/mL (≈ 16 µM)	4 µg/mL (≈ 7.98 µM)	> 32 µg/mL	8 µg/mL (≈ 16 µM)	0.5 µg/mL (≈ 0.997 µM)	0.125 µg/mL (≈ 0.249 µM)	32 µg/mL (≈ 63.8 µM)	1 µg/mL (≈ 1.99 µM)	16 µg/mL (≈ 31.9 µM)	32 µg/mL (≈ 63.8 µM)	0.25 µg/mL (≈ 0.498 µM)	32 µg/mL (≈ 63.8 µM)	0.5 µg/mL (≈ 0.997 µM)	> 32 µg/mL
CN(C)[C@@H]1C(O)=C(C(N)=O)C(=O)[C@@]2(O)C(O)=C3C(=O)c4c(O)cc([C@H]5CCCN5)c(C(F)(F)F)c4C[C@H]3C[C@@H]12	≤ 0.0156 µg/mL	1 µg/mL (≈ 1.81 µM)	4 µg/mL (≈ 7.25 µM)	8 µg/mL (≈ 14.5 µM)	8 µg/mL (≈ 14.5 µM)	0.125 µg/mL (≈ 0.227 µM)	0.0312 µg/mL (≈ 0.0566 µM)	2 µg/mL (≈ 3.63 µM)	1 µg/mL (≈ 1.81 µM)	2 µg/mL (≈ 3.63 µM)	8 µg/mL (≈ 14.5 µM)	0.5 µg/mL (≈ 0.907 µM)	16 µg/mL (≈ 29 µM)	0.125 µg/mL (≈ 0.227 µM)	16 µg/mL (≈ 29 µM)
CCN1CCC[C@H]1c1cc(O)c2c(c1C(F)(F)F)C[C@H]1C[C@H]3[C@H](N(C)C)C(O)=C(C(N)=O)C(=O)[C@@]3(O)C(O)=C1C2=O	≤ 0.0156 µg/mL	1 µg/mL (≈ 1.73 µM)	0.125 µg/mL (≈ 0.216 µM)	8 µg/mL (≈ 13.8 µM)	32 µg/mL (≈ 55.2 µM)	0.0312 µg/mL (≈ 0.0538 µM)	≤ 0.0156 µg/mL	1 µg/mL (≈ 1.73 µM)	≤ 0.0156 µg/mL	0.5 µg/mL (≈ 0.863 µM)	4 µg/mL (≈ 6.9 µM)	4 µg/mL (≈ 6.9 µM)	0.5 µg/mL (≈ 0.863 µM)	4 µg/mL (≈ 6.9 µM)	1 µg/mL (≈ 1.73 µM)
CC1CCN(C)C1c1cc(O)c2c(c1C(F)(F)F)C[C@H]1C[C@H]3[C@H](N(C)C)C(O)=C(C(N)=O)C(=O)[C@@]3(O)C(O)=C1C2=O (stereo not given in full)	0.0625 µg/mL (≈ 0.108 µM)	1 µg/mL (≈ 1.73 µM)	2 µg/mL (≈ 3.45 µM)	16 µg/mL (≈ 27.6 µM)	32 µg/mL (≈ 55.2 µM)	0.5 µg/mL (≈ 0.863 µM)	0.0312 µg/mL (≈ 0.0538 µM)	8 µg/mL (≈ 13.8 µM)	≤ 0.0156 µg/mL	2 µg/mL (≈ 3.45 µM)	2 µg/mL (≈ 3.45 µM)	8 µg/mL (≈ 13.8 µM)	4 µg/mL (≈ 6.9 µM)	4 µg/mL (≈ 6.9 µM)	4 µg/mL (≈ 6.9 µM)
CN(C)[C@@H]1C(O)=C(C(N)=O)C(=O)[C@@]2(O)C(O)=C3C(=O)c4c(O)cc([C@@H]5CCCN5C)c(C(F)(F)F)c4C[C@H]3C[C@@H]12	0.0312 µg/mL (≈ 0.0552 µM)	0.125 µg/mL (≈ 0.221 µM)		4 µg/mL (≈ 7.07 µM)	8 µg/mL (≈ 14.1 µM)	0.125 µg/mL (≈ 0.221 µM)	≤ 0.0156 µg/mL	0.25 µg/mL (≈ 0.442 µM)	≤ 0.0156 µg/mL	0.5 µg/mL (≈ 0.884 µM)				2 µg/mL (≈ 3.54 µM)	2 µg/mL (≈ 3.54 µM)
CC(C)CN1CCC[C@H]1c1cc(O)c2c(c1C(F)(F)F)C[C@H]1C[C@H]3[C@H](N(C)C)C(O)=C(C(N)=O)C(=O)[C@@]3(O)C(O)=C1C2=O	4 µg/mL (≈ 6.58 µM)	> 32 µg/mL	1 µg/mL (≈ 1.65 µM)	> 32 µg/mL	> 32 µg/mL	2 µg/mL (≈ 3.29 µM)	1 µg/mL (≈ 1.65 µM)	> 32 µg/mL	0.5 µg/mL (≈ 0.823 µM)	> 32 µg/mL	> 32 µg/mL	> 32 µg/mL	1 µg/mL (≈ 1.65 µM)	> 32 µg/mL	2 µg/mL (≈ 3.29 µM)
CN(C)[C@@H]1C(O)=C(C(N)=O)C(=O)[C@@]2(O)C(O)=C3C(=O)c4c(O)cc([C@@H]5CCCN5)cc4C[C@H]3C[C@@H]12	0.25 µg/mL (≈ 0.517 µM)	32 µg/mL (≈ 66.2 µM)	16 µg/mL (≈ 33.1 µM)	> 32 µg/mL	16 µg/mL (≈ 33.1 µM)	4 µg/mL (≈ 8.27 µM)	0.5 µg/mL (≈ 1.03 µM)	> 32 µg/mL	8 µg/mL (≈ 16.5 µM)	4 µg/mL (≈ 8.27 µM)	4 µg/mL (≈ 8.27 µM)	0.25 µg/mL (≈ 0.517 µM)	> 32 µg/mL	0.5 µg/mL (≈ 1.03 µM)	> 32 µg/mL
CC1CCC(c2cc(O)c3c(c2C(F)(F)F)C[C@H]2C[C@H]4[C@H](N(C)C)C(O)=C(C(N)=O)C(=O)[C@@]4(O)C(O)=C2C3=O)N1 (stereo not given in full)	≤ 0.0156 µg/mL	0.25 µg/mL (≈ 0.442 µM)	0.25 µg/mL (≈ 0.442 µM)	4 µg/mL (≈ 7.07 µM)	8 µg/mL (≈ 14.1 µM)	0.125 µg/mL (≈ 0.221 µM)	≤ 0.0156 µg/mL	0.5 µg/mL (≈ 0.884 µM)	≤ 0.0156 µg/mL	0.5 µg/mL (≈ 0.884 µM)	8 µg/mL (≈ 14.1 µM)	0.5 µg/mL (≈ 0.884 µM)	1 µg/mL (≈ 1.77 µM)	0.25 µg/mL (≈ 0.442 µM)	1 µg/mL (≈ 1.77 µM)
CC1CCC(c2cc(O)c3c(c2C(F)(F)F)C[C@H]2C[C@H]4[C@H](N(C)C)C(O)=C(C(N)=O)C(=O)[C@@]4(O)C(O)=C2C3=O)N1C (stereo not given in full)	0.5 µg/mL (≈ 0.863 µM)	2 µg/mL (≈ 3.45 µM)	1 µg/mL (≈ 1.73 µM)	8 µg/mL (≈ 13.8 µM)	> 32 µg/mL	0.5 µg/mL (≈ 0.863 µM)	0.125 µg/mL (≈ 0.216 µM)	2 µg/mL (≈ 3.45 µM)	0.0312 µg/mL (≈ 0.0538 µM)	2 µg/mL (≈ 3.45 µM)	16 µg/mL (≈ 27.6 µM)	4 µg/mL (≈ 6.9 µM)	2 µg/mL (≈ 3.45 µM)	8 µg/mL (≈ 13.8 µM)	1 µg/mL (≈ 1.73 µM)
CN(C)c1c(C2CCCN2)cc(O)c2c1C[C@H]1C[C@H]3[C@H](N(C)C)C(O)=C(C(N)=O)C(=O)[C@@]3(O)C(O)=C1C2=O (stereo not given in full)	2 µg/mL (≈ 3.8 µM)	32 µg/mL (≈ 60.8 µM)		> 32 µg/mL		2 µg/mL (≈ 3.8 µM)	1 µg/mL (≈ 1.9 µM)	> 32 µg/mL	2 µg/mL (≈ 3.8 µM)	32 µg/mL (≈ 60.8 µM)					32 µg/mL (≈ 60.8 µM)
